Assay results reported in PMC10872613 (Journal of immunology (Baltimore, Md. : 1950), 2024).
“Also recorded” adds a separate entry of the source. Read-outs that look alike come from different tables or passages of the source. Blank lines part the entries; values can stand above or below the compound they belong to.

Experiments:
[1] = system: bovine pancreatic trypsin; settings: concentrations up to 200 μM; cited from earlier work
C1s-2SP = target: T1, C1s-2SP (Homo sapiens, UniProt P09871); experiment: C1s-2SP chromogenic ZGR cleavage assay; type: biochemical; settings: for C1s-2SP activity (initial velocity of ZGR cleavage): 100 μM compound, single-concentration screen, compared with mean of library; for loss of activity compared to A1: Ki against human C1s-2SP relative to A1
T1 sequence (P09871 357-423 limits assumed): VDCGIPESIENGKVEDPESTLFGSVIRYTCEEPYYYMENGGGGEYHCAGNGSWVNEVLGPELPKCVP
T1 sequence (P09871 438-688 limits assumed): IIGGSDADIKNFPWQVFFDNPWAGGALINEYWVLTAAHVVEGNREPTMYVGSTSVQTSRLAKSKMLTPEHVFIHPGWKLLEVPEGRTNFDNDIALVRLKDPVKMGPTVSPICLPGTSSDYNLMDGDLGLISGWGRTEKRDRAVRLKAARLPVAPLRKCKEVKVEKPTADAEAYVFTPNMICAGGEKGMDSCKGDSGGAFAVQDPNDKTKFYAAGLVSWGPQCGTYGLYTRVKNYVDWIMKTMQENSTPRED
In short: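 Recombinant human C1s-2SP was expressed in E. coli BL21(DE3), purified by denaturing IMAC, refolded in glutathione redox buffer and isolated by gel filtration. The enzyme (2.4 nM) was run at 25 °C in 50 mM HEPES pH 7.4, 140 mM NaCl, 0.005% Tween-20, 5% DMSO, 0.44 mM DTNB. ZGR initial velocities were read on a 4×5 grid (~0.2–1.2 x Km; inhibitor 0–~2.6 x Ki), n = 3, with a global competitive fit.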

[2] = target: T2, C1s purified from human serum (Homo sapiens, UniProt P09871); experiment: Native C1s chromogenic ZGR assay; type: biochemical
T2 sequence (P09871 16-437 limits assumed): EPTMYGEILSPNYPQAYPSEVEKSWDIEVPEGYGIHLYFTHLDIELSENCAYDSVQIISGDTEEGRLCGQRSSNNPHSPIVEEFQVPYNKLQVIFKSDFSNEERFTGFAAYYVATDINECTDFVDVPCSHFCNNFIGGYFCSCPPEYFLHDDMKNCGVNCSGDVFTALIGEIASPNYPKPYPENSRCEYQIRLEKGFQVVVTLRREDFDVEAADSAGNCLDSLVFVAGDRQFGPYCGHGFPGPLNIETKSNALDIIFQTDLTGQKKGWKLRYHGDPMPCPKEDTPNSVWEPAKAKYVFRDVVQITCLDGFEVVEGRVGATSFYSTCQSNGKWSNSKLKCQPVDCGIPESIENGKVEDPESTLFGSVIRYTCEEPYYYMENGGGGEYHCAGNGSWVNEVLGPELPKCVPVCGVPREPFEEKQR
T2 sequence (P09871 438-688 limits assumed): T1 sequence (P09871 438-688 limits assumed)

classical pathway (CP) = experiment: CP-specific ELISA; type: biochemical, human; settings: for C4b deposition (CP activity): 100 μM compound, single-concentration screen, 2% human serum
In short: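 Wells coated with human IgM received 2% (v/v) complement-preserved human serum with a two-fold test compound series (100–3.1 μM) in HBS++ plus 0.1% gelatin, 1 h at 37 °C. After TBS-T washes, deposited C4b was detected with mouse anti-C4b mAb and HRP anti-mouse IgG. Signals were normalized to uninhibited and serum-free controls. Triplicates were fit to a four-parameter dose-response model.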

Cathepsin-G = experiment: Cathepsin G chromogenic assay; type: biochemical, human; settings: inhibitor 0 to 29.4 μM; data not shown
In short: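 Cathepsin G (9.5 nM) was assayed at 25 °C with inhibitor 0–29.4 μM and fixed 0.92 mM succinyl-Ala-Ala-Pro-Phe-p-nitroanilide (ε400 = 12.3 mM−1 cm−1). Buffer: 50 mM HEPES pH 7.4, 140 mM NaCl, 0.025% Tween-20, 20.7% DMSO. Microplate chromogenic read-out.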

thrombin = thrombin (Homo sapiens, UniProt P00734); experiment: Thrombin chromogenic ZGR assay; type: biochemical
In short: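 Serum-purified activated thrombin (2.7 nM) was assayed at 25 °C in 50 mM HEPES pH 7.4, 140 mM NaCl, 0.005% Tween-20, 5% DMSO with 0.59 mM DTNB. Initial ZGR hydrolysis rates were measured at four ZGR levels (~Km–9 x Km) × five inhibitor levels (0–~3.4 x Ki). Triplicate data were globally fit to a competitive inhibition model.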

[3] = system: CP activation by heparin-induced immune complexes; experiment: CP activation by heparin-induced immune complexes in whole blood; type: cell-based, human; settings: highest concentration examined (series 1,000 – 10 μM)
In short: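 Healthy-donor whole blood was anticoagulated with ACD (1.4 mL per 8.6 mL blood). It was preincubated 30 min at room temperature with buffer, test compound (1000–10 μM) or B. miyamotoi FbpA-C/FbpB-C control proteins (100 μg/mL). Anti-PF4/heparin antibody KKO (50 μg/mL), PF4 (25 μg/mL) and heparin (1 U/mL) were then added, 30 min at 37 °C. Plasma was quenched with 10 mM EDTA, and C5a was measured by sandwich ELISA.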

lectin pathway (LP) = experiment: LP ELISA; type: biochemical, human; settings: 100 μM A1, C1q-depleted serum, mannan-coated plates
mouse C1s-2SP = target: T3, mouse C1s-2SP (Mus musculus, UniProt Q8CG14); experiment: Mouse C1s-2SP chromogenic ZGR assay; type: biochemical
T3 sequence (Q8CG14 357-423 limits assumed): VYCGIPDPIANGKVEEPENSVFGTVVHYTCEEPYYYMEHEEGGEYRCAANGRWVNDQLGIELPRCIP
T3 sequence (Q8CG14 438-688 limits assumed): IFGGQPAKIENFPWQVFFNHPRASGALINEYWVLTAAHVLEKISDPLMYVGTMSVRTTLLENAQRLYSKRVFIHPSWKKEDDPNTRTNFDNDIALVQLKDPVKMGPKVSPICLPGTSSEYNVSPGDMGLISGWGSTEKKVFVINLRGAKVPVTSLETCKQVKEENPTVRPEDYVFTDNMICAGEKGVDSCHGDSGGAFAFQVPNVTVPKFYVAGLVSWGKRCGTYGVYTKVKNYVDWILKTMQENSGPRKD
In short: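 Recombinant mouse C1s-2SP (2.5 nM) was tested at 25 °C in 50 mM HEPES pH 7.4, 140 mM NaCl, 0.005% Tween-20, 5% DMSO, 0.44 mM DTNB. ZGR initial velocities were measured at four substrate levels (~2.3–9.4 x Km) and five inhibitor levels (0–~8.4 x Ki). Triplicate data were globally fit to a competitive inhibition model.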

[4] = target: T4, C1r purified from human serum (Homo sapiens, UniProt P00736); experiment: C1r chromogenic ZGR assay; type: biochemical
T4 sequence (P00736 18-463 limits assumed): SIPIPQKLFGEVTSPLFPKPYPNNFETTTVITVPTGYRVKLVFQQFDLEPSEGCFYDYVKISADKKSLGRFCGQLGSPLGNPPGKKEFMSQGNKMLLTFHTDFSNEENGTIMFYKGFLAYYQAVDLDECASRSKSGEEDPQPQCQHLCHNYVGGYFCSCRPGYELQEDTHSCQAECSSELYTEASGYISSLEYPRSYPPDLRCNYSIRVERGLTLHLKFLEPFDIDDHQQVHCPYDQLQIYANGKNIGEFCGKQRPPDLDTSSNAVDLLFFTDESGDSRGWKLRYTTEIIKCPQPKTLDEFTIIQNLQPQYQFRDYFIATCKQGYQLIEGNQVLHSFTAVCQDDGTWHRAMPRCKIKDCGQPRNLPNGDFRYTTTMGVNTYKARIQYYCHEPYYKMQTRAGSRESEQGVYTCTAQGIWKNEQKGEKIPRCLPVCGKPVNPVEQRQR
T4 sequence (P00736 464-705 limits assumed): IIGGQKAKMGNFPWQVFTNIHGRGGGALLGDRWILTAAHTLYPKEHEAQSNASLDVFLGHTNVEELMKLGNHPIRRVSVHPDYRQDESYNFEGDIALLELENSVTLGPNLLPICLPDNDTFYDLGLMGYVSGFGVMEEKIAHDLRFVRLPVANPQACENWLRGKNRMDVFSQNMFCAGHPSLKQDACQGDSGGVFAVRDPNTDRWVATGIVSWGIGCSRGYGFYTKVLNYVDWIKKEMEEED
In short: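 Human serum-derived C1r (10 nM) at 25 °C in 50 mM HEPES pH 7.4, 140 mM NaCl, 0.005% Tween-20, 10% DMSO, with 0.44 mM DTNB as indicator. Initial velocities of Z-Gly-Arg-thiobenzyl ester (ZGR) hydrolysis were read at four ZGR levels (~0.1–0.7 x Km) × five inhibitor levels (0–~0.8 x Ki) in microplates. Data (n = 3) were globally fit to a competitive inhibition model.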

Factor Xa = Factor Xa chromogenic ZGR assay; type: biochemical; settings: inhibitor 0 to 226 μM
In short: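 Buffer: 50 mM HEPES pH 7.4, 140 mM NaCl, 0.025% Tween-20, 5% DMSO, with 0.59 mM DTNB indicator. Thiol release was read chromogenically in microplates.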

Aqueous solubility = type: physicochemical; settings: water
C1s = target: T5, C1s (Homo sapiens, UniProt P09871); experiment: Cleavage of C2 by C1s; type: biochemical
T5 sequence (P09871 16-437 limits assumed): T2 sequence (P09871 16-437 limits assumed)
T5 sequence (P09871 438-688 limits assumed): T1 sequence (P09871 438-688 limits assumed)
In short: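 Serum-derived activated C1s (6.25 nM) was mixed with a two-fold test compound series (100–1.56 μM) in HBS++ and C2 was added (0.5 mg/mL stock), 1 h at 37 °C. Products were separated by SDS-PAGE with Coomassie staining. C2b band density was corrected for total C2 and normalized to a C1s + C2 control. Triplicates were fit to a four-parameter dose-response model.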

Neutrophil Elastase = experiment: Neutrophil elastase chromogenic assay; type: biochemical, human; settings: inhibitor 0 to 29.4 μM
In short: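 Neutrophil elastase purified from human sputum (6.9 nM) was run at 25 °C with inhibitor 0–29.4 μM and fixed 52 μM methoxysuccinyl-Ala-Ala-Pro-Val-p-nitroanilide (ε400 = 12.3 mM−1 cm−1). Buffer: 50 mM HEPES pH 7.4, 140 mM NaCl, 0.05% Tween-20. Microplate chromogenic read-out.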

[5] = recombinant human C1s-2SP, competitive inhibition model

Compound: N=C(N)Nc1ccc(C(=O)O)cc1 [4-guanidinobenzoic acid]
inhibition of trypsin [1]: failed to inhibit trypsin

C1s-2SP activity (initial velocity of ZGR cleavage) (C1s-2SP): failed to inhibit C1s enzyme activity
Compound: I.NC(N)=NCc1ccc(CN2CCc3ccccc32)cc1 [D4]

Compound: N=C(N)c1cccnc1 [pyridine-3-carboximidamide, reference compound]
inhibition of C1s ([2]; concentrations approaching ~375 μM, data not shown): failed to detect such inhibition

C1s-2SP activity (initial velocity of ZGR cleavage) (C1s-2SP): failed to inhibit C1s enzyme activity
Compound: COc1ccc(CCNC(N)=NCc2ccc(OCCC(C)C)c(OC)c2)cc1.I [D10]

Compound: O=C(COC(=O)Cn1cnc2scc(-c3cccs3)c2c1=O)Nc1ccc(O)cc1 [B5]
C4b deposition (CP activity) (classical pathway (CP)): reduced C4b deposition to less than two standard deviations below the mean

C1s-2SP activity (initial velocity of ZGR cleavage) (C1s-2SP): failed to inhibit C1s enzyme activity
Compound: Cl.Cl.NC(N)=NCCCN(Cc1ccc(-c2ccccc2)cc1)S(=O)(=O)CCCN=C(N)N [F2]

Ki (C1s-2SP; [5]): 19.5 µM
Compound: N=C(N)c1ccc(N2CCN(c3cccc(F)c3)CC2)nc1 [meta-fluorine A1 analog]

loss of activity compared to A1 (C1s-2SP): > 10 fold
Compound: N=C(N)c1ccc(N2CCN(c3ccc(F)cc3)CC2)nc1 [para-fluorine A1 analog]

C1s-2SP activity (initial velocity of ZGR cleavage) (C1s-2SP): failed to inhibit C1s enzyme activity
Compound: COc1cccc(Oc2ccc(CN=C(N)Nc3ccccc3)cn2)c1.I [H1]

loss of activity compared to A1 (C1s-2SP): > 10 fold
Compound: N=C(N)c1ccc(N2CCN(c3ccc(Cl)cc3)CC2)nc1 [para-chlorine A1 analog]

C1s-2SP activity (initial velocity of ZGR cleavage) (C1s-2SP): failed to inhibit C1s enzyme activity
Compound: O=C(CSc1ncnc2sc(-c3ccccc3)cc12)NC(Cc1c[nH]c2ccccc12)C(=O)O (stereo not drawn) [H9]

Ki (C1s-2SP; [5]): 22.6 µM
Compound: Cc1cccc(N2CCN(c3ccc(C(=N)N)cn3)CC2)c1 [meta-methyl A1 analog]

IC50 (classical pathway (CP); CP ELISA, C4b deposition, A1 100 – 3.1 μM): 22 µM
Ki (thrombin): 51.2 µM
Ki [2]: 5.8 µM
Ki (mouse C1s-2SP): 24.6 µM
Ki (C1s-2SP): 8.5 µM
Ki [4]: 842 µM
selectivity C1s over C1r ([4]; ratio of Ki values): ~ 145 fold
solubility (Aqueous solubility): ≥ 10 mM
IC50 (C1s): ~85 µM
Compound: N=C(N)c1ccc(N2CCN(c3ccccc3)CC2)nc1 [A1, 6-(4-phenylpiperazin-1-yl)pyridine-3-carboximidamide]
inhibition of Cathepsin-G (Cathepsin-G): did not inhibit
C4b deposition (CP activity) (classical pathway (CP)): reduced C4b deposition to less than two standard deviations below the mean; also recorded: essentially complete inhibition of C4b deposition
inhibition of C5a generation [3]: ~ 75%
activity against the LP (lectin pathway (LP)): relatively weak activity against the LP compared to the CP
inhibition of Factor Xa (Factor Xa): did not inhibit
inhibition of Neutrophil Elastase (Neutrophil Elastase): did not inhibit
